Data taken from BindingDB's records for doi:10.1021/jm960807v (University of Florence, 1997).

Target: T1, 3-oxo-5-alpha-steroid 4-dehydrogenase 2 (Homo sapiens, UniProt P31213)
T1 sequence (P31213 whole entry): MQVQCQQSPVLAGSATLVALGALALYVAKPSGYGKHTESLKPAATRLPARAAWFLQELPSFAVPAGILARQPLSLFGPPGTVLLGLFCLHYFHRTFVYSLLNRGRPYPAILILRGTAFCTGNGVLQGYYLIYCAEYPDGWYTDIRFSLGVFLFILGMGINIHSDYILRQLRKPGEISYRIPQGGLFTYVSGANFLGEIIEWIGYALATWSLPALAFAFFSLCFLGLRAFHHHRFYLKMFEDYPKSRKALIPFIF
Test: Inhibitory activity against 5-alpha Reductase-2 on human prostate homogenates from surgically derived benign hyperplastic tissue
Outline: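 Benign hyperplastic human prostate tissue, stored at -80 °C, was homogenized near 0 °C in 50 mM TRIS pH 7.4 with salts, nicotinamide and sucrose, spun at 200g, and the combined supernatants were used. Homogenate (0.1 mg protein) was incubated with 30 nM testosterone (9% [3H]) and 0.3 mM NADPH for 30 min at 37 °C, with the inhibitor added alongside the substrate. Inhibitor range was 10⁻¹⁰–10⁻⁵ M. DHT conversion was read by TLC and scintillation, in duplicate.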

| SMILES | IC50 |
| --- | --- |
| C[C@]12CCC3=C4C(=O)CCN=C4CCC3[C@@H]1CCC2=O (some centres not stated) | > 100 µM |
| C[C@]12CC=C3[C@@H](CCC4=CC(=O)CCN43)C1CCC2=O (some centres not stated) | 4.6 µM |
